Published values of several laboratories.
Each line is one published result; the experiments were not run side by side.

| Structure (SMILES) | tested on | assay | test system | setting | endpoint | result |
| --- | --- | --- | --- | --- | --- | --- |
| Cl.Cl.O=C(CCN1CCCCC1)c1ccc(-c2ccc(C(=O)CCN3CCCCC3)cc2)cc1 | – | – | Sprague-Dawley rat, plasma | oral, 100 mg/kg | AUC(0-t) | 978 ng·h/mL |
| O=C(Nc1ccc2c(c1)B(O)OC2)c1ccc(Oc2ccccc2)cc1 | – | – | PAMPA | 200 µM, 5 h, pH 7.4 | Papp | 0.82 ×10⁻⁶ cm/s |
| CN(C)C(=O)Oc1cc(OC(=O)N(C)C)cc(-c2cc3ccc(O)cc3o2)c1 | – | – | male rat, plasma | intravenous, 5 mg/kg | AUC(0-t) | 589 ng·h/mL |
| CCCCCCCCCCCC(=O)NC(C)(C)C(=O)N1CCC[C@H]1C(=O)NC(C)(C)C(=O)NC(C)(C)C(=O)N1CCC[C@H]1C(=O)NC(C)(C)C(=O)NC(C)(C)C(=O)N1CCC[C@H]1C(=O)N[C@@H](C)C(=O)NC(C)(C)C(=O)NCCC(=O)N[C@@H](C)C(=O)NC(C)(C)C(=O)NC(C)(C)C(=O)NCCC(=O)NC(C)(C)C(=O)NC(C)(C)C(=O)NC(C)(C)C(=O)N[C@@H](C)C(=O)NCCC(=O)O | HCT-116 | cell growth or viability, MTT | – | 24 h | IC50 | 1 µM |
| OC[C@@H](O)[C@@H](O)[C@H](O)[C@H](O)CO | – | – | Caco-2 | – | Papp A→B | 0.249 ×10⁻⁶ cm/s |
| CC(C)(C)[C@H](NC(=O)[C@H](CCONC(=N)N)NC(=O)Cc1ccc(CNC(=N)N)cc1)C(=O)N[C@@H](CCONC(=N)N)C(=O)NCc1ccc(C(=N)N)cc1 | – | – | male Sprague-Dawley rat, plasma | intravenous, 1 mg/kg | AUC(0-t) | 2090 ng·h/mL |
| N=c1c2c(-c3ccccc3)c(-c3ccccc3)n(Cc3ccccc3)c2ncn1[C@H]1CC[C@H](O)CC1 | – | – | female minipig, plasma | oral, 2.5 mg/kg, single dose | Cmax | 785 ng/mL |
| O=C([O-])C(=O)[O-].[NH-][C@@H]1CCCC[C@H]1[NH-].[Pt+4] (relative stereo) | – | – | rat, plasma | intravenous, 5 mg/kg | AUC(0-inf) | 2540 ng·h/mL |
| O=c1c(O[C@@H]2O[C@H](CO)[C@@H](O)[C@H](O)[C@H]2O)c(-c2ccc(O)cc2)oc2cc(O)cc(O)c12 | HCT-116 | cell growth or viability, WST-1 | – | – | IC50 | 36.6 µM |
| COC(=O)C(NC(=O)c1cn(CCCCCF)c2ccccc12)C(C)(C)C (centres unmarked) | – | – | male Sprague-Dawley rat, plasma | subcutaneous, 200 µg/kg | AUC(0-t) | 37.7 ng·h/mL |
| CC[C@@H]1CN2CCc3c([nH]c4cccc(OC)c34)[C@H]2C[C@@H]1/C(=C\OC)C(=O)OC | – | – | Caco-2 | pH 7.4 | Papp A→B | 14.2 cm/s |
